Data on nine compounds can be found in ChEMBL document CHEMBL3351242, “Tetrahydroxanthene-1,3(2H)-dione derivatives from Uvaria valderramensis” (2014).

Converted amounts (≈) assume the structure as drawn. The source made the active and inactive calls.

Holding throughout (format): functional
The test system of assay [1] is Mycobacterium tuberculosis. Kind of assay: Antitubercular activity against Mycobacterium tuberculosis H37Rv by MABA assay. The procedure, abridged:
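Microplate Alamar Blue assay on the H37Rv strain, with rifampin, isoniazid and streptomycin as positive drug controls; values reported as MIC in μg/mL.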
For orientation: The colour change of resazurin is a common sign of viable cells or microbes.

The next assay has as its system K562. Description: Cytotoxicity against human K562 cells. The procedure, abridged:
(§1)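 Growth inhibition measured colorimetrically with CellTiter-Blue and MTT read-outs, with imatinib as reference drug; values reported as GI50 in μg/mL.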

The next assay concerns HUVEC. Kind of assay: Cytotoxicity against HUVEC. To be noted: Homo sapiens. In a few lines: as §1
In the next assay the test system is HeLa. Description: Cytotoxicity against human HeLa cells. In a few lines: as §1

Turning to `COc1ccc2c(c1)C[C@]1(OC)C(=O)/C(=C(O)/C=C/c3ccccc3)C(=O)C[C@@]1(OC)O2`, the lowest concentration to inhibit growth in assay [1] (MIC) was 10 µg/mL (≈ 22.9 µM).

Take `CC(=O)O[C@@H]1C(=O)C=COC=C1COC(=O)c1ccccc1`: the GI50 (commonly the concentration giving 50% growth inhibition) with K562 amounted to 1.4 µg/mL (≈ 4.63 µM); with HUVEC, 5.4 µg/mL (≈ 17.9 µM). For the same compound, inhibition of growth in assay [1] (MIC) required 32 µg/mL (≈ 106 µM).

Turning to `COc1ccc2c(c1)C[C@]1(O)C(=O)/C(=C(O)/C=C/c3ccccc3)C(=O)C[C@@]1(OC)O2` (relative stereo), the MIC (usually the smallest concentration in the dilution series that meets the test's criterion for growth inhibition) in assay [1] was “inactive”.

The compound `COc1ccc(C[C@H]2c3cc(O)c(OC)cc3CCN2C)cc1O` [(S)-RETICULINE] returned an MIC in assay [1] of 32 µg/mL (≈ 97.1 µM).

On to `COc1cccc2c1C(=O)c1c(O)c3c(c(O)c1C2=O)C[C@@](O)(C(=O)CO)C[C@@H]3O[C@H]1C[C@H](N)[C@H](O)[C@H](C)O1` [DOXORUBICIN], for which, in the assay with HeLa, the CC50 (commonly the concentration giving 50% cytotoxicity) is 2 µg/mL (≈ 3.68 µM). Further, the GI50 with K562 amounted to 1 µg/mL (≈ 1.84 µM); in the assay with HUVEC, 0.1 µg/mL (≈ 0.184 µM).

With `Cc1ccc(NC(=O)c2ccc(CN3CCN(C)CC3)cc2)cc1Nc1nccc(-c2cccnc2)n1` [IMATINIB], the CC50 in the assay on HeLa is above 10 µg/mL. In addition, the GI50 in the assay on K562 is 0.1 µg/mL (≈ 0.203 µM); in the assay on HUVEC, above 10 µg/mL.

Regarding `NNC(=O)c1ccncc1` [ISONIAZID], the MIC in assay [1] is 0.63 µg/mL (≈ 4.59 µM).

In assay [1], `CO[C@H]1/C=C/O[C@@]2(C)Oc3c(C)c(O)c4c(O)c(c(/C=N/N5CCN(C)CC5)c(O)c4c3C2=O)NC(=O)/C(C)=C\C=C\[C@H](C)[C@H](O)[C@@H](C)[C@@H](O)[C@@H](C)[C@H](OC(C)=O)[C@@H]1C` [RIFAMPIN] came in with an MIC of 0.15 µg/mL (≈ 0.182 µM).

`CN[C@@H]1[C@H](O[C@H]2[C@H](O[C@H]3[C@H](O)[C@@H](O)[C@H](N=C(N)N)[C@@H](O)[C@@H]3N=C(N)N)O[C@@H](C)[C@]2(O)C=O)O[C@@H](CO)[C@H](O)[C@H]1O` [STREPTOMYCIN] came in with an MIC in assay [1] of 0.83 µg/mL (≈ 1.43 µM).
